RGS4 act: RGS4 potentiation or activation; HEK293 M3R/inducible RGS4, carbachol calcium flux Fluo4; hits give low values; B-score at 10 µM; hit rate 0.92% among 310,000;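 active = B-score of the integrated calcium signal more than 4 SD below the library mean, with starting fluorescence not abnormally high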;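 note: negative B-score means reduced calcium response which marks RGS4 activation or potentiation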
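Also added: carbachol at ECmax as muscarinic agonist stimulus; Assay system: HEK293 cells with stable M3R and inducible RGS4; Timing: overnight RGS4 induction, 30 min dye load 37 °C, 20 min compound RT; Measured by: Fluo4-AM (2 µM) calcium-flux fluorescence, kinetic read.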
RGS4 inh: inhibitors of human RGS4; hit rate 0.45% among 310,000; HEK293 M3R/RGS4 inducible, Fluo-4 calcium flux; hits give high values; triggered by carbachol at its EC20; AID 463165; B-score at 10 µM;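 active = B-score, a plate-corrected calcium signal, over three deviations above library mean, with baseline fluorescence within five deviations of library mean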;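 note: RGS4 expression induced by doxycycline in cells with stable M3 receptor; B-score is computed from the integrated fluorescence ratio over baseline after carbachol; higher B-score means a larger calcium signal and so more RGS4 inhibition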
Target sequence (P49798 whole entry, looked up): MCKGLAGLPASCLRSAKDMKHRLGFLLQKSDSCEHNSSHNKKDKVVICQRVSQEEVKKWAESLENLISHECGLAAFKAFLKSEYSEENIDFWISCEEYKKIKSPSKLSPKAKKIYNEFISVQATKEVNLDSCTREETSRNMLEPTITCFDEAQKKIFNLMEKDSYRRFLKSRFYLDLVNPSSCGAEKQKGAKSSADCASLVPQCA
MrgX1 allo act: human MrgX1 positive allosteric modulation, primary screen; MrgX1-HEK293, Fluo-4 calcium flux, FDSS; hits give high values; B-score at 10 µM; hit rate 0.63% among 310,000;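 active = plate-corrected calcium response at least 3 library SD above typical, normal starting fluorescence, not activating the receptor alone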;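 note: compound read alongside a low EC10 to EC30 dose of BAM8-22 agonist; peak minus trough fluorescence over baseline measured at the second addition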
Target sequence (Q96LB2 whole entry, looked up): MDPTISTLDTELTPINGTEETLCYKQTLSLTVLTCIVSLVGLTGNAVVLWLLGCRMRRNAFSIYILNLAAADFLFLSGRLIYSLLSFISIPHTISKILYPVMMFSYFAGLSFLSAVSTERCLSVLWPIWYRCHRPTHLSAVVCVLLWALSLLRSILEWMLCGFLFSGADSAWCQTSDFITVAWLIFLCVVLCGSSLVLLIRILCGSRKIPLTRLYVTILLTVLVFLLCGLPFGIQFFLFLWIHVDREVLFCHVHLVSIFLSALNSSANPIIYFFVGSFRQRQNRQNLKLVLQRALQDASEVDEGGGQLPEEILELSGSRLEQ
MrgX1 ag: human MrgX1 receptor agonism, primary screen | Q96LB2 | MrgX1-HEK293 cells, Fluo-4 calcium fluorescence, agonist mode; hits give high values | B-score at 10 µM | hit rate 0.44% among 310,000;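 active = calcium response B-score plate-corrected fluorescence ratio at least 3 library SD, with starting fluorescence B-score inside 5 SD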
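System – MrgX1-expressing HEK293 cells · Incubation – cells plated overnight, dye loaded 0.5 h 37 °C, 0.5 h room temperature · Technique – kinetic Fluo-4 NW fluorescence of intracellular calcium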
MrgX1 antag: human MrgX1 receptor antagonism, primary screen; B-score at 10 µM; MRGX1-HEK293 calcium flux, Fluo-4, BAM8-22 antagonism; hits give low values; hit rate 1.3% among 310,000; Q96LB2;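 active = calcium-response B-score plate-corrected more than 3 library SD below zero, starting fluorescence within 5 deviations, no agonist response on first addition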;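 note: peak minus trough fluorescence over baseline after final BAM8-22 challenge near maximal dose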
MrgX1 ant reconf: human MrgX1 receptor antagonism, re-confirmation screen; shares compounds with MrgX1 antag; AID 602420; hit rate 19% among 2,300; MrgX1-HEK293, BAM8-22 calcium flux, Fluo-4; hits give low values; remaining BAM8-22 calcium response % of control (hits give low values), % at 10 µM;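 active = remaining agonist calcium response no higher than 100% minus 3 SD of agonist-only control wells, with starting fluorescence near control levels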;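 note: agonist BAM8-22 given at a near maximal EC90 to ECmax level; peak minus minimum fluorescence divided by baseline after agonist addition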
HEK293 Ca flux: MrgX1 antagonist counter-screen hit in parental HEK293 cells; shares compounds with MrgX1 antag; Fluo-4 calcium fluorescence, FDSS; fluorescence ratio F(max-min)/F0 at 10 µM; hit rate 2% among 4,000;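 active = duplicate-averaged calcium fluorescence ratio at least three times the standard deviation of buffer wells, a nonspecific response in parental cells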
HEK293 Ca counter: activity in parental HEK293 cells without MrgX1 | parental HEK293 calcium flux, Fluo-4 fluorescence ratio; hits give high values | fluorescence ratio F(max-min)/F0 at 10 µM | shares compounds with MrgX1 antag | AID 624114 | hit rate 0.4% among 4,000;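 active = calcium fluorescence ratio, averaged over duplicates, at least 3 SD of the buffer-well ratio, meaning a nonspecific response in receptor-free cells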;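 note: untransfected parental HEK293 lacking MrgX1 used as counterscreen for MrgX1 allosteric activators; fluorescence change taken during the second addition on a kinetic imager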
HEK293 Ca cntr2: activity in parental HEK293 cells lacking MrgX1 receptor; AID 624115; hit rate 8.7% among 4,000; fluorescence ratio F(max-min)/F0 at 10 µM; shares compounds with MrgX1 antag; Fluo-4 calcium fluorescence (FDSS); hits give high values;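 active = calcium fluorescence ratio at least three times the spread of buffer wells, meaning a non-specific response in parental cells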
* marks the source's active call; other numbers are inactive results; i = inactive; · = no result given. Rows were chosen to be rich in hits. Some 3.5% of all compounds tested hit in one or more screens of this group.

SMILES	RGS4 act	RGS4 inh	MrgX1 allo act	MrgX1 ag	MrgX1 antag	MrgX1 ant reconf	HEK293 Ca flux	HEK293 Ca counter	HEK293 Ca cntr2
COc1ccc2c(c1OC)C(=O)N1N=C(c3ccc(O)cc3)CC21 (stereo unspecified)	i	i	i	i	i	·	·	·	·
CN1[C@@H]2CC[C@H]1CC(OC(=O)C(O)c1ccccc1)C2 (stereo partly specified)	·	·	i	i	i	·	·	·	·
CC(/C=N/NC(=O)Cc1cccs1)=C\c1ccccc1	i	i	i	i	i	·	·	·	·
O=C(O)Cn1nc(-c2ccccc2)cc1-c1ccccc1	i	i	i	i	-5.6*	i	i	i	i
O=C(O)Cn1cc(/C=C/[N+](=O)[O-])c2ccccc21	i	i	i	i	i	·	·	·	·
CN(C)/C=C1\C(=O)Oc2ccccc2C1=O	i	i	i	i	i	·	·	·	·
O=C(NCCc1ccco1)C(=O)NCC1CCCN1S(=O)(=O)c1ccccc1 (stereo unspecified)	-7.3*	i	i	i	-5.1*	i	i	i	i
O=C(c1ccc(Cl)cc1)c1c[nH]c(C(=O)NNc2ccccc2)c1	i	i	i	i	i	·	·	·	·
CCOC(=O)Nc1nc(-c2ccc(Cl)cc2Cl)cs1	i	i	i	i	-5.6*	i	i	i	i
CC1CCCCC12NC(=O)N(CC(=O)Nc1sc3c(c1C(N)=O)CCC3)C2=O (stereo unspecified)	i	i	i	i	i	·	·	·	·
Cc1cc(NC(=O)CCCC(=O)O)nc(C)n1	i	i	i	i	-6.4*	i	i	i	i
COc1cc(NC(=O)COc2cc(O)c3c(c2)OC(C)(C)CC3=O)cc(OC)c1OC	i	i	i	i	-5*	51%*	i	i	i
CCN1CCN(c2ncnc3scc(-c4ccc(C)cc4)c23)CC1	i	i	i	i	i	·	·	·	·
COC(=O)c1ccc(CSc2nnc(SCc3ccc(C(=O)OC)o3)s2)o1	i	i	i	i	i	·	·	·	·
O=C(Nc1ccc2c(c1)OC1(CCCC1)O2)C1CC1	i	i	i	i	-5.9*	i	i	i	i
Cc1ccc(C2C(C#N)=C(N)OC3=C2C(=O)CC(C)(C)C3)s1 (stereo unspecified)	i	i	i	i	i	·	·	·	·
CCn1c(-c2csc(-c3ccc(Cl)cc3)n2)n[nH]c1=S	i	i	i	i	-6*	i	i	i	i
O=C1CCCN1CCCNc1nc2c(S(=O)(=O)c3ccc(Br)cc3)nnn2c2ccccc12	i	i	i	i	i	·	·	·	·
COc1ccc(COC(=O)c2ccc(S(=O)(=O)N3CCC(C)CC3)cc2)cc1	i	i	i	i	-6.8*	i	i	i	i
O=C(NCc1cccs1)c1cc2ccccc2o1	i	i	i	i	-7.5*	i	i	i	i
Cc1cc(NS(=O)(=O)c2ccc(NC(=O)c3ccc(Cl)cc3[N+](=O)[O-])cc2)no1	i	i	i	i	i	·	·	·	·
COCCN1Cc2cccc(C(=O)Nc3ccc(C)cc3)c2C1=O	i	i	i	i	-7.6*	81%*	i	i	i
CC(C)Oc1ccc(C(CCN)C2CCCCC2)cc1 (stereo unspecified)	i	i	i	i	-4.7*	i	i	i	i
CCc1cccc(NC(=O)CCNS(=O)(=O)c2ccc3c(c2)oc(=O)n3C)c1	i	i	i	i	i	·	·	·	·
CCn1c(SCC(=O)Nc2cccc(C)n2)nc2c1c(=O)n(C)c(=O)n2C	i	i	i	i	-5.9*	i	i	i	i
SMILES	RGS4 act	RGS4 inh	MrgX1 allo act	MrgX1 ag	MrgX1 antag	MrgX1 ant reconf	HEK293 Ca flux	HEK293 Ca counter	HEK293 Ca cntr2
c1ccc2c(c1)Cc1cc3ccccc3nc1-2	i	i	i	i	i	·	·	·	·
COc1ccccc1-c1nnc(SC2CCc3ccccc3NC2=O)s1 (stereo unspecified)	i	i	i	i	-6.4*	i	i	i	i
O=C(Cc1ccc2c(c1)OCCO2)c1c(O)cc(O)cc1O	i	i	i	i	-5.2*	71%*	i	i	i
CCCN(CCC)CCOc1cc(C)ccc1C(C)C	i	i	i	i	i	·	·	·	·
Cc1cc2cc3c(cc2nc1SCc1ccccn1)OCCO3	i	i	i	i	-6.5*	i	i	i	i
COc1ccc(-c2cc3ncnc(Cl)c3s2)cc1	i	i	i	i	i	·	·	·	·
CCCCOc1ccc(NC(=O)CSc2cccc3cccnc23)cc1	i	i	i	i	-6.7*	i	i	i	i
O=C(NCc1ccco1)c1cnn2c(C(F)(F)F)cc(-c3ccccc3)nc12	i	i	i	i	-4.7*	i	i	i	i
Cc1ccc(NC(=O)C2CCCN(S(=O)(=O)c3ccc4[nH]c(=O)ccc4c3)C2)c(C)c1 (stereo unspecified)	i	i	i	i	i	·	·	·	·
Cc1cc(C)c(NC(=O)C2CCN(c3cnccn3)CC2)c(C)c1	i	i	i	i	-6.1*	i	i	i	i
CC1CCCC(C)N1C(=O)COC(=O)CCC1CCCC1 (stereo unspecified)	i	i	i	i	i	·	·	·	·
Cc1ccc(C)c(OCCC(=O)OCC(=O)NC2CCS(=O)(=O)C2)c1 (stereo unspecified)	i	i	i	i	-5.5*	i	i	i	i
COc1cc(NC(=S)NC(=O)c2ccc(C(C)(C)C)cc2)ccc1NC(=O)c1cccs1	i	i	i	i	-6.2*	81%*	i	i	i

Screens from PubChem BioAssay.
